Active and inactive are the calls of the source. The calls are words filed in the database; no cut-off is given here.
Experiments:
Mus musculus [1] = species on record: Mus musculus; assay: Percent increase in life span (% ILS) was tested at optimal dose.; format: functional
Summary of the method: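 In vivo murine P388 lymphocytic leukemia screen; antitumor effect read as percent increase in life span (% ILS).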

Mus musculus [2] = species on record: Mus musculus; assay: Number of animals survived after 30 days of treatment; 0/6.; format: functional
P388 [3] = assay: Lethal dose in murine lymphocytic leukemia P388 cells; format: functional, Mus musculus
P388 [4] = assay: Antitumor activity in murine lymphocytic leukemia P388 cells; format: functional, Mus musculus
Summary of the method: (§1)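 Preliminary in vivo antitumor screen in mice bearing murine lymphocytic leukemia P388. The read-out is percent increase in life span (% ILS). Highest nontoxic doses used in the assay are reported in parentheses.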

P388 [5] = assay: The compound tested for the lethal dose in murine lymphocytic leukemia P388.; format: ADME; conditions: mouse
P388 [6] = assay: The compound tested for the highest non-toxic dose in murine lymphocytic leukemia P388.; format: functional, Mus musculus
Summary of the method: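 In vivo murine P388 lymphocytic leukemia screen; the value reported is the highest nontoxic dose used in the assay.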

Mus musculus [7] = species on record: Mus musculus; assay: Percent increase in life span (% ILS) was tested at optimal dose; I indicates inactive; format: functional, organism-based; summary of the method: as §1
Mus musculus [8] = species on record: Mus musculus; assay: Number of animals survived after 30 days; 3/6; format: functional
Mus musculus [9] = species on record: Mus musculus; assay: Number of animals survived after 60 days; 0/6; format: functional
Mus musculus [10] = species on record: Mus musculus; assay: Number of animals survived after 30 days; 4/6; format: functional
Mus musculus [11] = species on record: Mus musculus; assay: Number of animals survived after 30 days; 2/6; format: functional
Mus musculus [12] = species on record: Mus musculus; assay: Number of animals survived after 30 days; format: functional
Mus musculus [13] = species on record: Mus musculus; assay: Number of animals survived after 60 days; 3/6; format: functional
Mus musculus [14] = species on record: Mus musculus; assay: Number of animals survived after 30 days; 1/6; format: functional
Mus musculus [15] = species on record: Mus musculus; assay: Number of animals survived after 30 days; 6/8; format: functional

Row | SMILES | ILS (Mus musculus [1]) | No. of animals survived (Mus musculus [2]) | LD20 (P388 [3]) | Optimal dose (P388 [4]) | Highest non-toxic dose (P388 [6]) | ILS (Mus musculus [7]) | also measured
1 | CC(CO)(CO)NCc1ccc2c3cccc4cccc(c5cccc1c52)c43.Cl | 100% | 0 | 425 mg/kg | 350 mg/kg |  |  | 
2 | CC(CO)(CO)NCc1ccc2cccc3c2c1-c1ccccc1-3.Cl | 100% | 0 |  | 140 mg/kg |  |  | LD20 (P388 [5]): 140 mg/kg
3 | CC(CO)(CO)NCc1ccc(-c2ccccc2)c2ccccc12.Cl |  |  |  | 175 mg/kg | 175 mg/kg | inactive | 
4 | CC(CO)(CO)NCc1c2c3c(cccc3c3ccccc13)CC2 | 200% |  | 70 mg/kg | 60 mg/kg |  |  | No. of animals survived (Mus musculus [8]): 3; No. of animals survived (Mus musculus [9]): 0
5 | CC(CO)(CO)NCc1c2c3c(cccc3c3ccccc13)C=C2 | 225% |  | 125 mg/kg | 110 mg/kg |  |  | No. of animals survived (Mus musculus [9]): 0; No. of animals survived (Mus musculus [10]): 4
6 | CC(CO)(CO)NCc1ccc2c(ccc3cc4ccccc4cc32)c1 | 20% | 0 | 200 mg/kg | 200 mg/kg |  |  | 
7 | CC(CO)(CO)NCc1c2ccccc2cc2ccccc12.Cl | 30% | 0 | 150 mg/kg | 150 mg/kg |  |  | 
8 | CC(CO)(CO)NCc1ccc2c3ccccc3c3ccccc3c2c1.Cl | 100% | 0 | 85 mg/kg | 85 mg/kg |  |  | 
9 | CC(CO)(CO)NCc1c2ccccc2cc2c1ccc1ccccc12 | 180% |  | 220 mg/kg | 180 mg/kg |  |  | No. of animals survived (Mus musculus [11]): 2; No. of animals survived (Mus musculus [9]): 0
10 | CC(CO)(CO)NCc1ccc(-c2ccccc2)cc1.Cl |  |  |  | 283 mg/kg | 283 mg/kg | inactive | 
11 | CC(CO)(CO)NCc1cc2ccc3ccccc3c2c2ccccc12 | 42% | 0 | 15 mg/kg | 7.5 mg/kg |  |  | 
12 | CC(CO)(CO)NCc1cccc2c1-c1cccc3cccc-2c13.Cl | 142% | 0 |  | 100 mg/kg |  |  | LD20 (P388 [5]): 123 mg/kg
13 | CC(CO)(CO)NCc1cccc2c1ccc1ccccc12.Cl | 65% | 0 | 225 mg/kg | 230 mg/kg |  |  | 
14 | CC(CO)(CO)NCc1cccc2cc3ccccc3cc12.Cl | 125% | 0 | 110 mg/kg | 120 mg/kg |  |  | 
15 | CC(CO)(CO)NCc1ccc2c3c(cccc13)-c1ccccc1-2.Cl | 190% |  |  | 105 mg/kg |  |  | No. of animals survived (Mus musculus [12]): 5; LD20 (P388 [5]): 110 mg/kg; No. of animals survived (Mus musculus [13]): 3
16 | CC(CO)(CO)NCc1ccc2cc3ccccc3cc2c1.Cl |  |  |  | 250 mg/kg | 250 mg/kg | inactive | 
17 | CC(CO)(CO)NCc1cc2ccccc2c2ccccc12.Cl | 60% | 0 | 125 mg/kg | 150 mg/kg |  |  | 
18 | CC(CO)(CO)NCc1ccc2ccc3ccccc3c2c1.Cl | 20% | 0 | 250 mg/kg | 225 mg/kg |  |  | 
19 | CC(CO)(CO)NCc1cc2cccc3ccc4cccc1c4c32.Cl | 45% | 0 | 40 mg/kg | 40 mg/kg |  |  | 
20 | CC(CO)(CO)NCc1ccccc1.Cl |  |  |  | 350 mg/kg | 350 mg/kg | inactive | 

Row | SMILES | ILS (Mus musculus [1]) | No. of animals survived (Mus musculus [2]) | LD20 (P388 [3]) | Optimal dose (P388 [4]) | Highest non-toxic dose (P388 [6]) | ILS (Mus musculus [7]) | also measured
21 | CC(CO)(CO)NCc1ccc2ccc3c4ccccc4ccc3c2c1 | 20% | 0 | 110 mg/kg | 110 mg/kg |  |  | 
22 | CC(CO)(CO)NCc1cccc2ccc3c4ccccc4ccc3c12 | 120% |  | 225 mg/kg | 225 mg/kg |  |  | No. of animals survived (Mus musculus [14]): 1; No. of animals survived (Mus musculus [9]): 0
23 | CC(CO)(CO)NCc1cccc2c3ccccc3c3ccccc3c12.Cl | 25% | 0 | 165 mg/kg | 155 mg/kg |  |  | 
24 | CC(CO)(CO)NCc1cccc2ccccc12.Cl |  |  |  | 180 mg/kg | 180 mg/kg | inactive | 
25 | CC(CO)(CO)NCc1ccc2c(c1)Cc1ccccc1-2.Cl |  |  |  | 225 mg/kg | 225 mg/kg | inactive | 
26 | CC(CO)(CO)NCc1ccc2ccc3cccc4ccc1c2c34.Cl | 120% | 0 | 275 mg/kg | 260 mg/kg |  |  | 
27 | CC(CO)(CO)NCc1cc2c3ccccc3ccc2c2ccccc12 [CRISNATOL] | 215% |  | 120 mg/kg | 120 mg/kg |  |  | No. of animals survived (Mus musculus [15]): 6; No. of animals survived (Mus musculus [13]): 3
28 | CC(CO)(CO)NCc1cc2c3c(cccc3c1)-c1ccccc1-2.Cl | 105% | 0 |  | 160 mg/kg |  |  | LD20 (P388 [5]): 160 mg/kg
29 | CCCCCCCCCCCCNC(C)(CO)CO.Cl |  |  |  | 75 mg/kg | 75 mg/kg | inactive | 
30 | CC(CO)(CO)NCc1ccc2ccccc2c1.Cl |  |  |  | 240 mg/kg | 240 mg/kg | inactive | 
31 | CC(CO)(CO)NCc1cccc2ccc3ccccc3c12.Cl |  |  |  | 269 mg/kg | 269 mg/kg | inactive | 
32 | CC(CO)(CO)NCc1cc2c3c(ccc4c3c1CCC4)CCC2.Cl |  |  |  | 151 mg/kg | 151 mg/kg | inactive | 
33 | CC(CO)(CO)NCc1c2c(cc3ccccc13)Cc1ccccc1-2 | 210% |  |  | 250 mg/kg | 250 mg/kg |  | No. of animals survived (Mus musculus [8]): 3; No. of animals survived (Mus musculus [9]): 0
34 | CC(CO)(CO)NCc1ccc2c(c1)-c1cccc3cccc-2c13.Cl |  |  |  | 150 mg/kg | 166 mg/kg | inactive | 
35 | CC(CO)(CO)NCc1c2ccccc2c2ccc3cccc4ccc1c2c43 | 100% | 0 | 123 mg/kg | 100 mg/kg |  |  | 
36 | CC(CO)(CO)NCc1ccc2c(ccc3c4ccccc4ccc23)c1 |  |  | 450 mg/kg | 450 mg/kg |  | inactive | 
37 | CC(CO)(CO)NCc1ccc2c(ccc3ccccc32)c1.Cl | 33% | 0 | 175 mg/kg | 200 mg/kg |  |  | 
38 | CC(CO)(CO)NCc1ccc2c3c1ccc1cccc(c13)C2 | 45% | 0 | 300 mg/kg | 270 mg/kg |  |  | 
39 | CC(CO)(CO)NCc1c2ccccc2cc2cc3ccccc3cc12 | 165% |  | 60 mg/kg | 60 mg/kg |  |  | No. of animals survived (Mus musculus [11]): 2; No. of animals survived (Mus musculus [9]): 0

From ChEMBL document CHEMBL1125275, “2-[(arylmethyl) amino]-2-methyl-1,3-propanediol DNA intercalators. An examination of the effects of aromatic ring variation on antitumor activity and DNA binding” (J Med Chem, 1991)
